Drawing on ChEMBL document CHEMBL3244358, “Conformational analogues of antihypertensive agents related to guanethidine” (J Med Chem, 1977), this text covers EPMR, ID50 and inhibition for 15 compounds.

Calls of active or inactive are those of the source. No cut-off for these calls is given here.

Assay [1] is filed under the species Cavia porcellus. In words: Equipotent molar ratio, ratio of compound ID50 to guanethidine ID50 for adrenergic receptor in guinea pig vas deferens assessed as inhibition of electrically-induced release of norepinephrine.
The species entered for assay [2] is Cavia porcellus. In words: Antagonist activity at adrenergic receptor in guinea pig vas deferens assessed as inhibition of electrically-induced release of norepinephrine measured every 10 mins. Type of assay: tissue-based. Put shortly:
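Isolated guinea pig vas deferens in Krebs solution, stimulated transmurally for 15 s every 4 min at 25-35 shocks/s, 0.1 ms pulses, supramaximal 110-120 V. Salts were dissolved in distilled water, with a fresh preparation for each drug. Responses were read at 10-min intervals. ID50, the bath concentration giving 50% inhibition, came from dose-response curves of at least three concentrations, as free base.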

Assay [3] is filed under the species Cavia porcellus. In words: Antagonist activity at adrenergic receptor in guinea pig vas deferens assessed as inhibition of electrically-induced release of norepinephrine at 1 x 10^-4 M measured every 10 mins. Type of assay: tissue-based.

Regarding `N=C(N)N[C@@H]1C[C@H]1c1ccccc1`, the EPMR in assay [1] worked out at 2.52. Besides, in assay [2], the ID50 stood at 5.05 µM.
For the compound `N=C(N)NC1Cc2ccccc2C1`, the inhibition result in assay [3] is “inactive”.
`N=C(N)NC1CCc2ccccc21` (stereo unspecified): the EPMR in assay [1] turned out to be 2.9. In addition, in assay [2], the ID50 was found to be 5.8 µM.
For `COc1ccc2c(c1)CCC2NC(=N)N` (stereo unspecified), in assay [3], the inhibition entry was “inactive”.
As to `N=C(N)NC[C@H]1C[C@H]1c1ccccc1` (relative stereo), in assay [1], the EPMR stood at 4.55. Further, the ID50 in assay [2] stood at 9.1 µM.
Consider `N=C(N)NC/C=C/C1CCCCC1`, for which, in assay [1], the EPMR came out at 0.39. Besides, the ID50 in assay [2] was 7.7 ×10⁻⁷ M.
Turning to `N=C(N)NCCc1ccc2ccccc2c1`, the EPMR in assay [1] stood at 2.5. In addition, in assay [2], the ID50 stood at 5 µM.
For `N=C(N)NC1CCc2ccc([N+](=O)[O-])cc21` (stereo unspecified) the same measures were 10 and 2 ×10⁻⁵ M.
Consider `N=C(N)NCCN1CCCCCCC1`, for which the ID50 in assay [2] was 2 µM.
For the compound `N=C(N)NCCc1cccc2ccccc12`, the EPMR in assay [1] worked out at 6. Also, in assay [2], the ID50 was determined as 1.2 ×10⁻⁵ M.
With `N=C(N)NCc1cccc2ccccc12`, the EPMR in assay [1] came to 0.095. Further, in assay [2], the ID50 was 1.9 ×10⁻⁷ M.
For `N=C(N)NC[C@@H]1C[C@H]1c1ccccc1`, the EPMR in assay [1] was 3.65. Moreover, the ID50 in assay [2] worked out at 7.3 µM.
Regarding `N=C(N)N[C@H]1C[C@H]1c1ccccc1` (relative stereo), in assay [3], the inhibition entry is “inactive”.
Take `N=C(N)NC/C=C\C1CCCCC1`: the EPMR in assay [1] worked out at 0.049. Moreover, the ID50 in assay [2] was 9.8 ×10⁻⁸ M.
Regarding `N=C(N)NCC1Cc2ccccc21` (stereo unspecified), the EPMR in assay [1] turned out to be 1.25. Moreover, in assay [2], the ID50 was found to be 2.5 µM.
